For series [1], the target named is T1, Prostaglandin E2 receptor EP1 subtype (Homo sapiens, UniProt P34995).
T1 sequence (P34995 whole entry): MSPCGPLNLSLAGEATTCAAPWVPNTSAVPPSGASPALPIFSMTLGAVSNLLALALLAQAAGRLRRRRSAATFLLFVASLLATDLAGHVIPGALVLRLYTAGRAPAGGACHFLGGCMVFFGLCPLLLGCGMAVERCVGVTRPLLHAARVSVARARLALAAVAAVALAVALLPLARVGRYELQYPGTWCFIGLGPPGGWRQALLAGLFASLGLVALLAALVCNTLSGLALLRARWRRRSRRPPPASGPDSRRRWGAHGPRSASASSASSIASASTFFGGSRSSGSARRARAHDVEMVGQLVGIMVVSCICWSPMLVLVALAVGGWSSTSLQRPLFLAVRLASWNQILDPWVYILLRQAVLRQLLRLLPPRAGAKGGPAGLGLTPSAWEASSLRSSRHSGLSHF
Briefly: Displacement of [3H]PGE2 from human PGE2-EP1 receptor expressed in CHO-K1 cells. Type of series: cell-based. In general terms: Loss of bound radioactivity is the signal in a displacement assay; it reports binding, not function.

A short description of series [2]: Distribution coefficient, logD at pH 7.4. To be noted: octanol/water. Type of series: physicochemical. The procedure, abridged:
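Distribution coefficient between n-octanol and water buffered to pH 7.4; log10 of ratio of equilibrium concentrations of all species.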

Series [3] can be described thus: Clearance in blood in rat at 10 mL/h/kg, iv. To be noted: whole blood. Type of series: ADME, organism-based. The procedure, abridged: (§1)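 Male rats (n = 1 per compound) dosed iv at 10 mL/h/kg over 1 h via femoral vein cannula, target 1 mg free compound/kg, formulated at 0.1 mg/mL in 0.9% saline with 2% DMSO and 10–20% Kleptose (some with a molar equivalent NaOH), filtered before dosing.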

Series [4] can be described thus: Volume of distribution at steady state in rat at 10 mL/h/kg, iv. Type of series: ADME, organism-based. Conditions: in vivo, read-out: Vdss. The procedure, abridged:
as §1

Series [5] can be described thus: Half life in rat at 10 mL/h/kg, iv. The format is ADME, organism-based. To be noted: in vivo. The procedure, abridged:
as §1

Series [6] deals with Blood. As to the kind of experiment: Drug uptake in FCA-induced hypersensitivity rat blood at 1 mg/kg, po administered with NMP as vehicle. The format is ADME, organism-based. Details: dose 1 mg/kg, route oral. Conditions: in vivo, read-out: Drug uptake. The method, boiled down:
(§2)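 CFA inflammatory pain rats dosed orally at 1, 3 and 10 mg/kg in 2% NMP, 2% miglyol, 2% solutol–Kleptose in water; samples taken 1 h post-dose. Blood levels mean of seven rats; brain level at 10 mg/kg only, mean of three rats.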

The subject of series [7] is Blood. As to the kind of experiment: Drug uptake in FCA-induced hypersensitivity rat blood at 10 mg/kg, po administered with NMP as vehicle. The format is ADME, organism-based. Set-up: dose 10 mg/kg, route oral. To be noted: in vivo, read-out: Drug uptake. The method, boiled down: as §2
In series [8] the test system is Brain. Briefly: Drug uptake in FCA-induced hypersensitivity rat brain at 10 mg/kg, po administered with NMP as vehicle. The format is ADME, organism-based. Set-up: dose 10 mg/kg, route oral. To be noted: read-out: Drug uptake, in vivo. The procedure, abridged:
as §2

A short description of series [9]: Ratio of drug level in brain to blood in FCA-induced hypersensitivity rat at 10 mg/kg, po administered with NMP as vehicle. The format is ADME, organism-based. Set-up: dose 10 mg/kg, route oral. The procedure, abridged:
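CFA inflammatory pain model in rats, oral dosing at 1, 3 and 10 mg/kg in 2% NMP, 2% miglyol and 2% solutol–Kleptose in water. Samples taken 1 h post-dose with the weight-bearing readout. Brain concentration measured at 10 mg/kg only; brain:blood ratio is the mean of three rats, with blood levels the mean of seven.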

The nature of series [10]: Ratio of drug level in brain to blood in FCA-induced hypersensitivity rat at 10 mg/kg, po administered with DMSO and PEG400 as vehicle. Type of series: ADME, organism-based. Details: dose 10 mg/kg, route oral. The procedure, abridged:
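Rats with CFA-induced inflammatory pain dosed orally at 1, 3, 10 (and 30) mg/kg in 1% DMSO, 66% PEG400, 33% water. Blood and brain sampled 1 h post-dose, alongside the weight-bearing readout. Brain:blood ratio taken from the 10 mg/kg group, mean of seven rats.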

In series [11] the target is T1, Prostaglandin E2 receptor EP1 subtype. Briefly: Antagonist activity at PGE2-EP1 receptor assessed as PGE2-induced response by schild analysis. Conditions: read-out: pA2 (converted). The format is functional.
Series [12] has the same target. As to the kind of experiment: Antagonist activity at PGE2-EP1 receptor assessed as PGE2-induced intracellular calcium mobilization. The format is functional, cell-based. (In general: Calcium flux is commonly read through the fluorescence of an indicator in the cells.)
The target in series [13] is T2, Prostaglandin E2 receptor EP3 subtype (Homo sapiens, UniProt P43115).
T2 sequence (P43115 whole entry): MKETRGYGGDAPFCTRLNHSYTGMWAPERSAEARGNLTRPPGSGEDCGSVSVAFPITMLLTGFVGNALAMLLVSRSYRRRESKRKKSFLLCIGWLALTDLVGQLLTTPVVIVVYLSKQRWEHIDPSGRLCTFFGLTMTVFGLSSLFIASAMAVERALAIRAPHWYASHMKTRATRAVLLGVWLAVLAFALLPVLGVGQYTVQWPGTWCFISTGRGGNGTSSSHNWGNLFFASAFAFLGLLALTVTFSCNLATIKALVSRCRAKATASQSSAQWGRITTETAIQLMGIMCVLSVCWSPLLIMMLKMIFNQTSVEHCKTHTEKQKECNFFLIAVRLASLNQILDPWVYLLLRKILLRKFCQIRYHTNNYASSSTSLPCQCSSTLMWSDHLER
Briefly: Antagonist activity at PGE2-EP3 receptor assessed as PGE2-induced intracellular calcium mobilization. The format is functional, cell-based.

Series [14] has as its target T3, Cytochrome P450 1A2 (Homo sapiens, UniProt P05177).
T3 sequence (P05177 whole entry): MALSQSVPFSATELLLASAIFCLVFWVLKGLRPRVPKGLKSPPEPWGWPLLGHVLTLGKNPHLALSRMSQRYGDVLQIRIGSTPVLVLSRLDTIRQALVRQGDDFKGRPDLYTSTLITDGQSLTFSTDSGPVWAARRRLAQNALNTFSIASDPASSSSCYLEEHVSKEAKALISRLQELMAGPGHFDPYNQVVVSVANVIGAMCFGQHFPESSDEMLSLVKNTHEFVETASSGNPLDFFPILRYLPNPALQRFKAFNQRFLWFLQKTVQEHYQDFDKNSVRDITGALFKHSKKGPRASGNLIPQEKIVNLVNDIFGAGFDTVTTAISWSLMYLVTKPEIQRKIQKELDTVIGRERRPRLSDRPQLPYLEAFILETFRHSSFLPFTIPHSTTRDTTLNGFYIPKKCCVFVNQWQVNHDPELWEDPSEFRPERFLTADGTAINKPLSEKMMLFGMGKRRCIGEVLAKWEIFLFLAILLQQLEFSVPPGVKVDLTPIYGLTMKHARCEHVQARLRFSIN
Briefly: Inhibition of CYP1A2. The format is ADME.

The target of series [15] is Cytochrome P450 2C19 (Homo sapiens, UniProt P33261). Briefly: Inhibition of CYP2C19. Type of series: ADME.
Chain of Cytochrome P450 2C19 (P33261 whole entry): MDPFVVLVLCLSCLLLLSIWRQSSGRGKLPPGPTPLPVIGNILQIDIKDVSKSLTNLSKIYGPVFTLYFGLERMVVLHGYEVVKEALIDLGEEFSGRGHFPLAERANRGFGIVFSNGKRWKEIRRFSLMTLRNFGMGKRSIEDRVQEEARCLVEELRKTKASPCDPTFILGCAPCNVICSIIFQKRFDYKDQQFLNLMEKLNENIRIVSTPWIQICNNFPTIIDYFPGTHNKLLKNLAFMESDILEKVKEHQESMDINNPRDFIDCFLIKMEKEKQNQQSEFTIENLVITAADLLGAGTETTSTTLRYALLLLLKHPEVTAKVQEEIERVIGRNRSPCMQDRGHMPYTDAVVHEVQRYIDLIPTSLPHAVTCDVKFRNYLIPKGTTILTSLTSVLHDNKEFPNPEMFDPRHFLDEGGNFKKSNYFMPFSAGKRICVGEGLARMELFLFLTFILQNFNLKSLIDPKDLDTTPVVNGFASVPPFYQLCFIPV
Series [16] concerns the target Cytochrome P450 2C9 (Homo sapiens, UniProt P11712). Briefly: Inhibition of CYP2C9. Type of series: ADME.
The target of series [17] is Cytochrome P450 2D6 (Homo sapiens, UniProt P10635). Briefly: Inhibition of CYP2D6. Type of series: ADME.
Chain of Cytochrome P450 2D6 (P10635 whole entry): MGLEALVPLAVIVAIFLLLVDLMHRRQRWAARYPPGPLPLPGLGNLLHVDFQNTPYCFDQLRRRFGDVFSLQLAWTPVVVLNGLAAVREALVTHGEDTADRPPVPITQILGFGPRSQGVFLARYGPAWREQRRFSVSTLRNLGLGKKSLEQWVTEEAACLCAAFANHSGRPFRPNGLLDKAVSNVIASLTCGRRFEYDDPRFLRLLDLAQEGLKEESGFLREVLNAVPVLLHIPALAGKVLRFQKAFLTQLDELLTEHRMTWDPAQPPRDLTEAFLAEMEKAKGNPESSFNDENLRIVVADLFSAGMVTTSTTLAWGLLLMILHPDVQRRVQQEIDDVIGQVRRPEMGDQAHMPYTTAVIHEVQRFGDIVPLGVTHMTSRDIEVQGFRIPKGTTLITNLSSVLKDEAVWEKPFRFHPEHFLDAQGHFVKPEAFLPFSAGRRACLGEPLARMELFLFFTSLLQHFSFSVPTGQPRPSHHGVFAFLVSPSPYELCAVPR
The target in series [18] is Cytochrome P450 3A4 (Homo sapiens, UniProt P08684). Briefly: Inhibition of CYP3A4. Type of series: ADME.
Chain of Cytochrome P450 3A4 (P08684 whole entry): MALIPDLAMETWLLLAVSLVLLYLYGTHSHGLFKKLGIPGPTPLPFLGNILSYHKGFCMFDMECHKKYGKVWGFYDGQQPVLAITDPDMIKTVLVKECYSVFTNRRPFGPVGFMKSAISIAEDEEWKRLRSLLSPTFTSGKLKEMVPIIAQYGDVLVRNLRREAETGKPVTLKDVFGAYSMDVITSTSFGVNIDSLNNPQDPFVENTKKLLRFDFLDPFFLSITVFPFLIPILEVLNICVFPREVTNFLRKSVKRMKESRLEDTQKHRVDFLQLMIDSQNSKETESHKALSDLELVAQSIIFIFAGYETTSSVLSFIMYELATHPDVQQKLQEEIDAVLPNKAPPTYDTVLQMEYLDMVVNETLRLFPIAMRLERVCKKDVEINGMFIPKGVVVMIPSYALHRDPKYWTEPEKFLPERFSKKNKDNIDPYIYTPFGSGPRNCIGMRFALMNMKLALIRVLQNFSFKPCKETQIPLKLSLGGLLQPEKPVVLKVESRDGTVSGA
Series [19] relates to Rattus norvegicus. As to the kind of experiment: Reversal of FCA-induced hypersensitivity in orally dosed rat assessed as reduction in weight bearing administered with NMP as vehicle. Conditions: po. Type of series: functional. The procedure, abridged:
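Oral dosing in the rat CFA inflammatory pain model was at 1, 3 and 10 mg/kg. The vehicle was 2% NMP, 2% miglyol and 2% solutol–Kleptose in water. Weight bearing was assessed 1 h post-dose. Blood was sampled at 1 h (seven rats), and brain at 10 mg/kg (three rats). ED50 was given in mg/kg.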

The subject of series [20] is Rattus norvegicus. As to the kind of experiment: Reversal of FCA-induced hypersensitivity in orally dosed rat assessed as reduction in weight bearing administered with DMSO and PEG400 as vehicle. Conditions: po. The format is functional. The method, boiled down: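 Rats with CFA-induced inflammatory pain were dosed orally at 1, 3 and 10 mg/kg or 1, 3, 10 and 30 mg/kg. The vehicle was 1% DMSO, 66% PEG400 and 33% water. Weight bearing was read 1 h post-dose and samples were taken then. Brain:blood ratio was measured in the 10 mg/kg group (n=7). ED50 was derived in mg/kg.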

In series [21] the test system is Blood. Briefly: Drug uptake in FCA-induced hypersensitivity rat blood at 3 mg/kg, po administered with NMP as vehicle. To be noted: in vivo.

Each structure is given as a SMILES string.

Chain of Cytochrome P450 2C9 (P11712 whole entry): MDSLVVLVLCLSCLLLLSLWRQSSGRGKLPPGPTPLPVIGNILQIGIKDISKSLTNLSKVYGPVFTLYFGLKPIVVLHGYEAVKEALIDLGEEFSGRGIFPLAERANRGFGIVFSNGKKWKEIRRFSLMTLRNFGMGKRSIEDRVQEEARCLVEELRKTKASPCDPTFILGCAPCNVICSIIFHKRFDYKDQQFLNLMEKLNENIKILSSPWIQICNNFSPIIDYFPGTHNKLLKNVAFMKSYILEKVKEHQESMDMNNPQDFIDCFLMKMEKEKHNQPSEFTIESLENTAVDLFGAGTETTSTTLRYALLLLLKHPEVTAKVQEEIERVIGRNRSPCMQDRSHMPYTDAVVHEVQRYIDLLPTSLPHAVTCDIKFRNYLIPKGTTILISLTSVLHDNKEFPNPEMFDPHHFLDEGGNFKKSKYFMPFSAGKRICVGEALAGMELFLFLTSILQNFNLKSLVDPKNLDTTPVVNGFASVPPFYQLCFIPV

In general, IC50 refers to the point on the concentration scale where inhibition reaches its midpoint. A low value points to higher potency. What is called logD is the decadic logarithm of the distribution of all forms, ionised or not, between an organic phase and buffer at a given pH. Read a low logD as a more hydrophilic compound. As usually defined, the clearance is the volume of plasma or blood freed of the substance per unit of time. Read a low clearance as a low capacity for elimination. What is called half-life is the time in which the quantity being followed falls by half. A low value points to rapid decline. Regarding `Cc1cc(C(=O)NCc2ccccn2)nn1Cc1cc(Cl)ccc1OCc1ccccc1`, the IC50 in series [1] was 0.0251 µM. In series [2], this molecule returned a logD of more than 3.7. The same molecule displayed a clearance in series [3] of 68 mL/min/kg. Also, the Vd in [4] came to 3.6 L/kg. The half-life in series [5] is 1.3 h.

In general, Kp refers to tissue or fluid exposure divided by exposure in the circulation. What is called Ki is a measure of affinity in units of concentration, obtained from inhibition or displacement. Broadly, the ED50 is the midpoint of the dose-response relation. Consider `Cc1cc(NC(=O)OC(C)C)nn1Cc1cc(Cl)ccc1OCc1ccccc1`, for which the concentration in [6] stood at 153 nM; in [7], 1400 nM; in series [8] it was 3330 nM; in series [21] it was 749 nM. For the same molecule, the Kp came out at 2.2 in series [9] and 1.73 in [10]. Besides, the IC50 was 0.0316 µM in series [1]; 7.8 µM in series [14]; more than 100 µM in series [15]; 17 µM in series [16]; more than 100 µM in [17]; more than 81 µM in [18]. In addition, in [2], the logD is more than 3.7. In series [11], the Kb was 0.00794 µM. The figures for the Ki in [12] and in [13] were 0.0501 µM and more than 10 µM, respectively. Moreover, the ED50 is 4.6 mg/kg in series [19] and 1.89 mg/kg in series [20].

Source of the values: ChEMBL document CHEMBL1143088, “Non-acidic pyrazole EP1 receptor antagonists with in vivo analgesic efficacy” (Bioorg Med Chem Lett, 2008).
